SMILES strings stand for the structures.

One test addresses P2Y purinoceptor 4 (Homo sapiens, UniProt P51582). Nature of the test: Antagonist activity against human P2Y4 receptor expressed in 1321N1 astrocytoma cells by calcium mobilization assay. It is filed as functional, cell-based. The method, boiled down:
(§1)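 Astrocytoma cell lines stably transfected with human P2Y2, human P2Y4 or rat P2Y6 receptor. Inhibition of receptor-mediated intracellular calcium mobilization was measured.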
A general note: Calcium assays in cells follow changes in intracellular calcium, usually with a dye or a luminescent sensor.

Test [1] has as its target P2Y purinoceptor 6 (Rattus norvegicus) (UniProt Q63371). Nature of the test: Antagonist activity against rat P2Y6 receptor expressed in 1321N1 astrocytoma cells by calcium mobilization assay.
Another test has as its target T1, P2X purinoceptor 2 (Rattus norvegicus, UniProt P49653).
T1 sequence (P49653 whole entry): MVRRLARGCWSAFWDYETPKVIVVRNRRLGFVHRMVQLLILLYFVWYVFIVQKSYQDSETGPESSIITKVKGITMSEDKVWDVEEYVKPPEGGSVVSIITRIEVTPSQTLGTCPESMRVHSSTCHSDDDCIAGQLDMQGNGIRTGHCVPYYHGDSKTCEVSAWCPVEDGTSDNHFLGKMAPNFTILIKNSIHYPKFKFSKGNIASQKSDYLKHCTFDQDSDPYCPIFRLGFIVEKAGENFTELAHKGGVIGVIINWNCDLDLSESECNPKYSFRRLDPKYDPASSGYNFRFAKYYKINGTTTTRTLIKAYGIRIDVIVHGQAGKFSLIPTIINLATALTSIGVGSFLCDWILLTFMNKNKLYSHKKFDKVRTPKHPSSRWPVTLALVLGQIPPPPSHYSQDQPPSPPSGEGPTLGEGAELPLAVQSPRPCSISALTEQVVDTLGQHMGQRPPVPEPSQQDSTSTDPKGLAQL
Nature of the test: Antagonist activity against rat P2X2 receptor expressed in Xenopus laevis oocyte assessed as inhibition of ATP-induced inward current by two-electrode voltage-clamp electrophysiology. For orientation: Two-electrode voltage clamp is typically applied to oocytes expressing channels or transporters.

The target in the next test is T2, P2X purinoceptor 4 (Rattus norvegicus, UniProt P51577).
T2 sequence (P51577 whole entry): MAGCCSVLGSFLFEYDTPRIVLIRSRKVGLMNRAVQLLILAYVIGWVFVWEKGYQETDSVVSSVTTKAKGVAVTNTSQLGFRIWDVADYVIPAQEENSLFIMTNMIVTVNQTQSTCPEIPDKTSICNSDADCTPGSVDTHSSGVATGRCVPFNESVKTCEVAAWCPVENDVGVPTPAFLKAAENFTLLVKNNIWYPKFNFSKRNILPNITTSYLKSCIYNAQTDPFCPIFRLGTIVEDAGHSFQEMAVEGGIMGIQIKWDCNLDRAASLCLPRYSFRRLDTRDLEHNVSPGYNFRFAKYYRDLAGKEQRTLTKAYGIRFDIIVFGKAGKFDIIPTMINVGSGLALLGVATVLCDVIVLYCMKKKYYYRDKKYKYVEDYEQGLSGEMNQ
The test can be described thus: Antagonist activity against rat P2X4 receptor expressed in Xenopus laevis oocyte assessed as inhibition of ATP-induced inward current by two-electrode voltage-clamp electrophysiology.

A further test addresses P2Y purinoceptor 2 (Homo sapiens, UniProt P41231). The test can be described thus: Antagonist activity against human P2Y2 receptor expressed in 1321N1 astrocytoma cells by calcium mobilization assay. It is filed as functional, cell-based. The method, boiled down: as §1

Chain of P2Y purinoceptor 4 (P51582 whole entry): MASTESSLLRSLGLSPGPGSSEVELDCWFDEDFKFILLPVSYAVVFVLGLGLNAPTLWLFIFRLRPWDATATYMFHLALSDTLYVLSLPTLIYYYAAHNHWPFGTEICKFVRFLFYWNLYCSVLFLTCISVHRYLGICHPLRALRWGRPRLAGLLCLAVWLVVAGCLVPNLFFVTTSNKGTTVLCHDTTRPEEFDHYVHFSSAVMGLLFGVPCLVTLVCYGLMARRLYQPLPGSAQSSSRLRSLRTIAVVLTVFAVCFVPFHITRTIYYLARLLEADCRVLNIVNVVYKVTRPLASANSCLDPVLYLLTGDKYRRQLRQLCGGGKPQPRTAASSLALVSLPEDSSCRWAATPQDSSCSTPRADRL
Chain of P2Y purinoceptor 2 (P41231 whole entry): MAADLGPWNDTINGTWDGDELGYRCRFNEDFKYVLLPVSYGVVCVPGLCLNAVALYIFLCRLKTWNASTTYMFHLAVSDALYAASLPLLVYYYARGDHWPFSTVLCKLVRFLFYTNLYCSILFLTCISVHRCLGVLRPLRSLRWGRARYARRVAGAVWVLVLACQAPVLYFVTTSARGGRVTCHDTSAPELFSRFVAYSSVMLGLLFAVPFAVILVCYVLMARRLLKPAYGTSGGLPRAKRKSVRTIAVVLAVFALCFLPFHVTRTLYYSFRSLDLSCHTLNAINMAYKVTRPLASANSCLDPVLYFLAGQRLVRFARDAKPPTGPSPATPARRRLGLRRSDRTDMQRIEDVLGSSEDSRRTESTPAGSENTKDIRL

`Nc1c(S(=O)(=O)O)cc(Nc2ccc(O)cc2)c2c1C(=O)c1ccccc1C2=O`: the concentration for half-maximal inhibition (IC50) (commonly the concentration that gives 50% inhibition) on P2Y purinoceptor 4 is 2220 nM; in test [1], 5300 nM; on P2X purinoceptor 2, 588 nM; at P2X purinoceptor 4, over 10000 nM.
Take `Nc1c(S(=O)(=O)O)cc(Nc2ccc(C(=O)O)cc2)c2c1C(=O)c1ccccc1C2=O`: the IC50 is 1000 nM on P2X purinoceptor 2 and over 10000 nM at P2X purinoceptor 4.
The matching figures for `CC(=O)Nc1ccc(Nc2cc(S(=O)(=O)O)c(N)c3c2C(=O)c2ccccc2C3=O)cc1`: 690 nM and over 10000 nM.
The like results for `Nc1c(S(=O)(=O)O)cc(Nc2cc(Cl)ccc2C(=O)O)c2c1C(=O)c1ccccc1C2=O` were, in that order, 1000 nM and over 10000 nM.
As to `Cc1ccc(Nc2cc(S(=O)(=O)O)c(N)c3c2C(=O)c2ccccc2C3=O)cc1`, the IC50 on P2X purinoceptor 2 is 1000 nM; at P2X purinoceptor 4 it was over 10000 nM.
On to `Nc1c(S(=O)(=O)O)cc(Nc2cccc3ccccc23)c2c1C(=O)c1ccccc1C2=O`, for which the IC50 at P2X purinoceptor 2 and on P2X purinoceptor 4 was over 10000 nM in each case.
On to `Nc1ccc(Nc2cc(S(=O)(=O)O)c(N)c3c2C(=O)c2ccccc2C3=O)cc1S(=O)(=O)O`, for which the IC50 on P2X purinoceptor 2 is 1000 nM; at P2X purinoceptor 4, over 10000 nM.
The like results for `COc1ccc(Nc2cc(S(=O)(=O)O)c(N)c3c2C(=O)c2ccccc2C3=O)cc1` were, in that order, 1730 nM and over 10000 nM.
The like results for `CCOc1ccccc1Nc1cc(S(=O)(=O)O)c(N)c2c1C(=O)c1ccccc1C2=O` were, in that order, 1000 nM and over 10000 nM.
`Cc1ccc(Nc2cc(S(=O)(=O)O)c(N)c3c2C(=O)c2ccccc2C3=O)c(C)c1`: the IC50 on P2X purinoceptor 2 is 1000 nM; on P2X purinoceptor 4, over 10000 nM.
Take `COc1cc(Nc2cc(S(=O)(=O)O)c(N)c3c2C(=O)c2ccccc2C3=O)cc(OC)c1`: the IC50 at P2X purinoceptor 2 is over 1000 nM.
For `Cc1ccccc1Nc1cc(S(=O)(=O)O)c(N)c2c1C(=O)c1ccccc1C2=O`, the IC50 was 1000 nM at P2X purinoceptor 2 and over 10000 nM at P2X purinoceptor 4.
The matching figures for `Nc1c(S(=O)(=O)O)cc(Nc2cccc(C(=O)O)c2)c2c1C(=O)c1ccccc1C2=O`: 1000 nM and over 10000 nM.
As to `Nc1c(S(=O)(=O)O)cc(Nc2ccc(Nc3ncccn3)c(S(=O)(=O)O)c2)c2c1C(=O)c1ccccc1C2=O`, the IC50 on P2X purinoceptor 2 is 1000 nM; at P2X purinoceptor 4, over 10000 nM.
The matching figures for `Nc1c(S(=O)(=O)O)cc(Nc2ccc(F)cc2)c2c1C(=O)c1ccccc1C2=O`: 1000 nM and over 10000 nM.
As for `CCc1cccc(Nc2cc(S(=O)(=O)O)c(N)c3c2C(=O)c2ccccc2C3=O)c1`, the IC50 on P2X purinoceptor 2 is over 1000 nM.
Turning to `Nc1ccc(Nc2cc(S(=O)(=O)O)c(N)c3c2C(=O)c2ccccc2C3=O)cc1`, the IC50 on P2X purinoceptor 2 and on P2X purinoceptor 4 was over 10000 nM throughout.
With `Nc1c(S(=O)(=O)O)cc(Nc2ccc(Nc3ncccn3)cc2)c2c1C(=O)c1ccccc1C2=O`, the IC50 at P2X purinoceptor 2 was over 1000 nM; on P2X purinoceptor 4, over 10000 nM.
The like results for `Cc1cccc(Nc2cc(C)c(N)c3c2C(=O)c2ccccc2C3=O)c1` were, in that order, over 10000 nM and over 10000 nM.
Regarding `Cc1cccc(Nc2cc(S(=O)(=O)O)c(N)c3c2C(=O)c2ccccc2C3=O)c1C`, the half-maximal inhibitory concentration (IC50) on P2X purinoceptor 2 is 1000 nM; at P2X purinoceptor 4, over 10000 nM.
Regarding `Nc1c(S(=O)(=O)O)cc(Nc2ccc(Nc3nc(O)nc(O)n3)cc2)c2c1C(=O)c1ccccc1C2=O`, the 50% inhibitory concentration (IC50) was 30000 nM on P2Y purinoceptor 2, 10000 nM at P2Y purinoceptor 4, 197 nM at P2X purinoceptor 2 and over 10000 nM at P2X purinoceptor 4.
As to `Nc1c(S(=O)(=O)O)cc(Nc2cc(F)cc(F)c2)c2c1C(=O)c1ccccc1C2=O`, on P2X purinoceptor 2, the IC50 was over 1000 nM.
As to `Nc1c(S(=O)(=O)O)cc(Nc2ccc(S(=O)(=O)O)c(Nc3nc(O)nc(O)n3)c2)c2c1C(=O)c1ccccc1C2=O`, the IC50 at P2X purinoceptor 2 is 300 nM.
In the case of `COc1ccccc1Nc1cc(S(=O)(=O)O)c(N)c2c1C(=O)c1ccccc1C2=O`, the IC50 was 2000 nM at P2X purinoceptor 2 and over 10000 nM at P2X purinoceptor 4.
As to `Cc1c(N)cccc1Nc1cc(S(=O)(=O)O)c(N)c2c1C(=O)c1ccccc1C2=O`, the IC50 is 1000 nM at P2X purinoceptor 2 and over 10000 nM at P2X purinoceptor 4.
For the compound `Nc1cc(Nc2cc(S(=O)(=O)O)c(N)c3c2C(=O)c2ccccc2C3=O)ccc1S(=O)(=O)O`, the IC50 is 1000 nM at P2X purinoceptor 2 and over 10000 nM at P2X purinoceptor 4.
The matching figures for `Nc1c(S(=O)(=O)O)cc(Nc2ccc(Cl)cc2C(=O)O)c2c1C(=O)c1ccccc1C2=O`: 1000 nM and over 10000 nM.
The like results for `CCOP(=O)(Cc1ccc(Nc2cc(S(=O)(=O)O)c(N)c3c2C(=O)c2ccccc2C3=O)cc1)OCC` were, in that order, 1000 nM and over 10000 nM.
The matching figures for `Nc1c(S(=O)(=O)O)cc(Nc2cccc(Br)c2)c2c1C(=O)c1ccccc1C2=O`: 1000 nM and over 10000 nM.
As to `Nc1c(S(=O)(=O)O)cc(Nc2ccccc2C(=O)O)c2c1C(=O)c1ccccc1C2=O`, the IC50 is 1000 nM on P2X purinoceptor 2 and over 10000 nM on P2X purinoceptor 4.
In the case of `Cc1cc(Nc2ccccc2)c2c(c1N)C(=O)c1ccccc1C2=O`, the IC50 on P2X purinoceptor 2 and at P2X purinoceptor 4 was over 10000 nM each time.
In the case of `Nc1c(S(=O)(=O)O)cc(Nc2ccccc2)c2c1C(=O)c1ccccc1C2=O` [ACID BLUE 25], the IC50 was 84600 nM in test [1], 1000 nM on P2X purinoceptor 2 and over 10000 nM at P2X purinoceptor 4.
As for `Cc1cc(C)c(Nc2cc(S(=O)(=O)O)c(N)c3c2C(=O)c2ccccc2C3=O)c(C)c1` [ACID BLUE 129], the results for the IC50 at P2X purinoceptor 2 and on P2X purinoceptor 4 were 1000 nM and over 10000 nM, respectively.
The matching figures for `Nc1c(S(=O)(=O)O)cc(NC2CCCCC2)c2c1C(=O)c1ccccc1C2=O`: 1000 nM and over 10000 nM.
Take `Nc1c(S(=O)(=O)O)cc(Nc2cccc(C(F)(F)F)c2)c2c1C(=O)c1ccccc1C2=O`: the IC50 at P2X purinoceptor 2 was over 1000 nM.
The same measure, in the same setting: then `Nc1c(S(=O)(=O)O)cc(Nc2cccc(F)c2)c2c1C(=O)c1ccccc1C2=O`, with over 1000 nM.
With `Nc1c(S(=O)(=O)O)cc(Nc2ccc(Oc3ccccc3)cc2)c2c1C(=O)c1ccccc1C2=O`, the IC50 is 1000 nM on P2X purinoceptor 2 and over 10000 nM on P2X purinoceptor 4.
`Nc1c(S(=O)(=O)O)cc(Nc2ccc(S(=O)(=O)O)cc2)c2c1C(=O)c1ccccc1C2=O`: the values for the IC50 on P2X purinoceptor 2 and at P2X purinoceptor 4 were 1000 nM and over 10000 nM, respectively.
The like results for `Nc1c(S(=O)(=O)O)cc(Nc2ccc(CC(=O)O)cc2)c2c1C(=O)c1ccccc1C2=O` were, in that order, 1000 nM and over 10000 nM.
The matching figures for `Nc1c(S(=O)(=O)O)cc(Nc2ccccc2O)c2c1C(=O)c1ccccc1C2=O`: 1000 nM and over 10000 nM.
As for `Nc1c(S(=O)(=O)O)cc(Nc2cccc([N+](=O)[O-])c2)c2c1C(=O)c1ccccc1C2=O`, the concentration for half-maximal inhibition (IC50) on P2X purinoceptor 2 was over 1000 nM.
As to `Cc1cc(C)c(Nc2cc(S(=O)(=O)O)c(N)c3c2C(=O)c2ccccc2C3=O)c(C)c1N`, the half-inhibitory concentration (IC50) at P2X purinoceptor 2 is 1000 nM; on P2X purinoceptor 4, over 10000 nM.
The matching figures for `Nc1c(S(=O)(=O)O)cc(Nc2ccc(O)c(C(=O)O)c2)c2c1C(=O)c1ccccc1C2=O`: 1000 nM and over 10000 nM.
The matching figures for `Nc1c(S(=O)(=O)O)cc(Nc2ccccc2S(=O)(=O)O)c2c1C(=O)c1ccccc1C2=O`: over 10000 nM and over 10000 nM.
On to `Nc1c(S(=O)(=O)O)cc(Nc2cccc(Cl)c2)c2c1C(=O)c1ccccc1C2=O`, for which the values for the concentration for half-maximal inhibition (IC50) (at P2Y purinoceptor 4; in test [1]; at P2X purinoceptor 2) were 21800 nM, over 10000 nM and 100 nM, respectively.
`Nc1c(S(=O)(=O)O)cc(Nc2ccc(Nc3nc(Cl)nc(Cl)n3)c(S(=O)(=O)O)c2)c2c1C(=O)c1ccccc1C2=O`: the IC50 is 1160 nM at P2X purinoceptor 2 and over 10000 nM on P2X purinoceptor 4.
The like results for `Nc1cccc(Nc2cc(S(=O)(=O)O)c(N)c3c2C(=O)c2ccccc2C3=O)c1` were, in that order, 1000 nM and over 10000 nM.
For the compound `Nc1cc(Nc2cc(S(=O)(=O)O)c(N)c3c2C(=O)c2ccccc2C3=O)cc(C(=O)O)c1`, the IC50 on P2X purinoceptor 2 was 1000 nM; at P2X purinoceptor 4, over 10000 nM.
The like results for `Nc1c(S(=O)(=O)O)cc(Nc2ccc(Nc3nc(Cl)nc(Nc4ccccc4S(=O)(=O)O)n3)c(S(=O)(=O)O)c2)c2c1C(=O)c1ccccc1C2=O` [CIBACRON BLUE 3GA] were, in that order, over 1000 nM and 40000 nM.
The like results for `Nc1ccccc1Nc1cc(S(=O)(=O)O)c(N)c2c1C(=O)c1ccccc1C2=O` were, in that order, 1000 nM and over 10000 nM.

The record behind these values is ChEMBL document CHEMBL1671813, “Discovery of potent competitive antagonists and positive modulators of the P2X2 receptor” (J Med Chem, 2011).
